Source: PubChem (Broad Institute)
KDM4C inh = inhibitors of GASC-1 (KDM4C) histone demethylase, primary screen, biochemical, single concentration HTS; AID 720574, 2013; inhibition, % at 12.5 µM; Lysine-specific demethylase 4C (Homo sapiens), Q9H3R0; hit rate 0.15% among 96,000; GST-KDM4C 2-372, H3K9me3 peptide, LANCE TR-FRET;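 active means mean replicate inhibition above about 25%, with at least 55% of replicates also reaching it, limit read from the data, passing the limit was not always enough; inconclusive means only one of those two conditions met; inactive means neither condition met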
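System: N-terminal GST-fused human GASC-1 (KDM4C) fragment, residues 2-372; amount: enzyme final amount 10 nM; incubation: reaction 30 min RT, detection step 1 h RT; medium: HEPES buffer, pH 7.5, plus ascorbate; technique: LANCE TR-FRET, Eu antibody, ULight-streptavidin, EDTA, ex 340 nm, em 618/671 nm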
IDH1 mut inh = inhibitors of IDH1 R132H reductase, primary screen, biochemical, plate reader, single point; hit rate 0.18% among 70,000; Isocitrate dehydrogenase [NADP] cytoplasmic (Homo sapiens), O75874; inhibition, % at 10 µM; diaphorase/resazurin fluorescence, 60 min; in the data active means inhibition above about 34%; inconclusive means no clear call, values can overlap the other calls; inactive means below about 11%;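 further: 0% = DMSO and 100% = no enzyme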
Target sequence (O75874 whole entry R132H): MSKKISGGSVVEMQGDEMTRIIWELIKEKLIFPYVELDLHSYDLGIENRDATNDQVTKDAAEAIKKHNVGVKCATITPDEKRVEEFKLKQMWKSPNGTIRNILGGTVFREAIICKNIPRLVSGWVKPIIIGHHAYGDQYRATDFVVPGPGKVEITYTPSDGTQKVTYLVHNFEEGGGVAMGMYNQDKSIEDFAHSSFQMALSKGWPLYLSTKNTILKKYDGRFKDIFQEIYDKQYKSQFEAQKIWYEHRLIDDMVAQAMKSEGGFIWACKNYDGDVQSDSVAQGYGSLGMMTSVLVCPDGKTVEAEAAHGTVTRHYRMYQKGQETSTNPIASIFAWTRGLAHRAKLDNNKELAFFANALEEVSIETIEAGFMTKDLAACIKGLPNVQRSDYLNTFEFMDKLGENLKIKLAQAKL
T cruzi growth-1 = T. cruzi intracellular proliferation inhibitors, primary screen, cell-based, beta-gal Tulahuen parasites, NIH3T3 host, luminescence; inhibition, % at 8.34 µM; T. cruzi beta-gal in NIH3T3, GalScreen luminescence, 90 h; hit rate 5.9% among 77,000;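 active means mean inhibition above about 93%, with at least 55% of replicates each passing it, limit read from the data, passing the limit was not always enough; inconclusive means only one of those two conditions holds; inactive means neither condition holds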
T cruzi growth-2 = T. cruzi intracellular proliferation inhibitors, confirmation, cell-based, NIH3T3 host, beta-gal parasite, luminescence, cherry-pick; shares compounds with T cruzi growth-1; T. cruzi beta-gal in NIH3T3, GalScreen luminescence, 90 h; inhibition, % at 8.35 µM; hit rate 72% among 5,600; AID 651739, 2012;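 active means mean replicate inhibition above about 95% and at least 55% of replicates individually reaching it, limit read from the data; inconclusive means only one of the two criteria is met; inactive means neither criterion is met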
T cruzi growth-3 = inhibitors of intracellular T. cruzi replication, confirmation, NIH3T3 host cells, beta-gal parasites, cherry-pick, set 2; shares compounds with T cruzi growth-1; T. cruzi beta-gal in NIH3T3, GalScreen luminescence, 90 h; hit rate 21% among 5,600; inhibition, % at 2.09 µM;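 active means mean inhibition above about 95%, with at least 55% of replicates also reaching it, limit read from the data; inconclusive means meets just one of the two conditions; inactive means meets neither condition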;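 further: plate controls were neutral control median for no effect and positive control median for full effect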
NIH3T3 tox = cytotoxicity in mouse NIH/3T3 fibroblasts, confirmation, cytotoxicity control for T. cruzi proliferation inhibitor project, cell-based, cherry-pick, single point. AID 651742, 2012. NIH/3T3 viability, CellTiter-Glo ATP luminescence, 90 h. cytotoxicity (signal decrease), % at 8.35 µM. hit rate 14% among 5,600. shares compounds with T cruzi growth-1;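 active means mean signal decrease across replicates above about 35% based on untreated-well scatter, with enough replicates individually passing, limit read from the data; inconclusive means no rule stated though some were filed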;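 further: 0% = median of neutral control wells and 100% = median of positive control wells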
NIH3T3 tox 2 = NIH/3T3 fibroblast cytotoxicity, confirmation, cytotoxicity control, cell-based, cherry-pick, single point, set 2; shares compounds with T cruzi growth-1; NIH/3T3 viability, CellTiter-Glo ATP luminescence, 90 h; inhibition, % at 24.9 µM; hit rate 56% among 5,600;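 active means mean loss of cell viability signal at or above a set limit, and enough replicates individually reaching it; inconclusive means meets only the mean limit or only the replicate share; inactive means meets neither condition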;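 further: 0% = median of neutral control wells and 100% = median of positive control wells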
* hit, by the source's call; ? = inconclusive; / = not tested or not shown. The entries come from a sample that favours hits as a whole.

SMILES	KDM4C inh	IDH1 mut inh	T cruzi growth-1	T cruzi growth-2	T cruzi growth-3	NIH3T3 tox	NIH3T3 tox 2
C[C@H](CO)N1C[C@H](C)[C@@H](CN(C)S(=O)(=O)c2ccc(F)cc2)OCCCC[C@H](C)Oc2ccc(NS(=O)(=O)c3ccc(Cl)cc3)cc2C1=O	1.7	2.8	99.6*	?	?	48.5*	27.4*
C[C@@H]1CCCCO[C@H](CN(C)C(=O)c2ccccc2)[C@@H](C)CN([C@@H](C)CO)C(=O)c2cc(NC(=O)c3ccccc3)ccc2O1	-0.4	2.4	27.3	/	/	/	/
C[C@H](CO)N1C[C@H](C)[C@@H](CN(C)C(=O)C2CC2)OCc2ccccc2-c2c(n(C)c3ccccc23)C1=O	1.1	/	89.0	/	/	/	/
C[C@H]1CN([C@@H](C)CO)C(=O)c2c(c3ccccc3n2C)-c2ccccc2CO[C@H]1CN(C)C(=O)Nc1ccc2c(c1)OCO2	-0.7	/	71.7	/	/	/	/
O=C(C[C@@H]1CC[C@H]2[C@@H](COC[C@@H](O)CN2C(=O)c2ccncc2)O1)NC1Cc2ccccc2C1	0.9	/	19.6	/	/	/	/
O=C(N/N=C/c1ccc2c(c1)OCCO2)c1ccccn1	/	-0.2	/	/	/	/	/
C[C@H](CO)N1C[C@H](C)[C@@H](CN(C)C(=O)Cc2ccncc2)Oc2cc(C3=CCCCC3)ccc2S1(=O)=O	-1.3	/	88.3	/	/	/	/
COc1ccccc1-c1ccc([C@H]2[C@@H](CO)N(C(=O)C3CC3)[C@H]2C#N)cc1	3.9	0.0	102.6*	41.2	20.5	-0.3	-1.6
CCCC#Cc1ccc2c(c1)O[C@H](CN(C)Cc1ccncc1)[C@H](C)CN([C@H](C)CO)S2(=O)=O	-1.4	13.9	114.0*	102.7*	75.8	36.9*	?
COc1cccc(C#Cc2ccc3c(c2)O[C@H](CN(C)S(=O)(=O)c2ccccc2F)[C@@H](C)CN([C@H](C)CO)S3(=O)=O)c1	-3.9	0.4	127.1*	109.0*	114.8*	24.5	41.5*
CC(C)NC(=O)N1CCCCN2[C@H](CO)[C@H](c3ccc(C4=CCCC4)cc3)[C@@H]2C1	2.0	/	117.0*	113.2*	105.9*	7.5	-8.2
CN(C)C(=O)c1ccc(-c2ccc3c(c2)[C@@H]2[C@@H](CCN2C(=O)c2ccc4c(c2)OCO4)[C@H](CO)N3)cc1	1.6	/	?	103.8*	77.3	-25.6	-6.0
COc1ccc(NC(=O)N(C)C[C@H]2Oc3cc(C#CCC(C)C)ccc3S(=O)(=O)N([C@H](C)CO)C[C@H]2C)cc1	1.8	0.2	6.3	/	/	/	/
NCC[C@H]1CC[C@@H](NC(=O)C2CC2)[C@H](CO)O1	-0.1	/	/	/	/	/	/
CC(C)CC#Cc1cnc2c(c1)C(=O)N([C@H](C)CO)C[C@@H](C)[C@@H](CN(C)Cc1ccccc1F)O2	-2.9	-0.9	57.9	/	/	/	/
CN(C)C(=O)c1cccc(-c2ccc3c(c2)[C@H]2[C@H](CCN2S(=O)(=O)c2ccccc2)[C@@H](CO)N3)c1	-0.7	/	99.7*	96.2*	80.8	9.6	16.7
C/C=C/c1ccc2c(c1)O[C@H](CN(C)Cc1ccccc1)[C@H](C)CN([C@H](C)CO)S2(=O)=O	1.7	-0.4	67.1	/	/	/	/
C[C@@H]1CN([C@H](C)CO)S(=O)(=O)c2ccc(-c3ccc(F)cc3)cc2O[C@H]1CN(C)Cc1cccc(F)c1	0.2	-0.5	61.1	/	/	/	/
CC(C)CC#Cc1ccc2c(c1)O[C@H](CN(C)C(=O)NC(C)C)[C@H](C)CN([C@H](C)CO)S2(=O)=O	-1.9	1.8	63.4	/	/	/	/
C[C@@H]1CN([C@@H](C)CO)C(=O)c2cc(NC(=O)c3ccncc3)ccc2O[C@H]1CN(C)Cc1ccc(C(F)(F)F)cc1	-0.1	/	99.8*	23.8	-3.9	9.5	35.6
OC[C@@H]1[C@H](c2ccc(C3=CCCCC3)cc2)[C@@H]2CN(CCC(F)(F)F)CCCCN12	0.4	/	?	95.6*	105.5*	69.9*	105.6*
COc1cccc(CNC(=O)C[C@@H]2C=C[C@H](NC(=O)C3CC3)[C@H](CO)O2)c1	0.0	0.0	/	/	/	/	/
COc1ccccc1-n1c(SCC(=O)c2ccc(Cl)cc2)nc2ccccc2c1=O	/	-0.2	/	/	/	/	/
COc1ccc(S(=O)(=O)N(C)C[C@@H]2Oc3c(NC(=O)c4ccc(-c5nccs5)cc4)cccc3C(=O)N([C@@H](C)CO)C[C@H]2C)cc1	-2.5	-5.1	/	/	/	/	/
C[C@@H]1CN([C@@H](C)CO)C(=O)c2cc(NC(=O)NC3CCCCC3)ccc2O[C@@H](C)CCCCO[C@@H]1CN(C)C(=O)Nc1ccccc1	0.7	/	14.1	/	/	/	/
SMILES	KDM4C inh	IDH1 mut inh	T cruzi growth-1	T cruzi growth-2	T cruzi growth-3	NIH3T3 tox	NIH3T3 tox 2
COCCNC(=O)C[C@@H]1C[C@@H]2c3cc(NC(=O)Nc4ccc(OC)cc4)ccc3O[C@@H]2[C@H](CO)O1	-0.3	0.0	-1.9	/	/	/	/
C[C@@H]1CCCCO[C@@H](CN(C)S(=O)(=O)c2ccc(Cl)cc2)[C@H](C)CN([C@H](C)CO)C(=O)c2cc(NS(=O)(=O)c3ccc(F)cc3)ccc2O1	0.7	0.3	61.3	/	/	/	/
COc1ccc(CNC(=O)C[C@@H]2C[C@H]3c4cc(NC(=O)C5CCC5)ccc4O[C@H]3[C@H](CO)O2)cc1	0.0	-2.1	176.7*	?	-0.7	5.6	17.8
COc1ccc(-c2nnc(SCc3nc4ccccc4c(=O)[nH]3)n2C)cc1	/	0.0	/	/	/	/	/
N#C[C@@H]1[C@@H](c2ccccc2-c2ccccc2)[C@H](CO)N1C(=O)Cc1ccccc1	-0.5	/	/	/	/	/	/
O=C1CN(S(=O)(=O)Cc2ccccc2)C[C@@H]2[C@@H](c3ccc(C#Cc4cccnc4)cc3)[C@@H](CO)N12	-1.2	/	/	/	/	/	/
COc1ccccc1C#Cc1ccc([C@H]2[C@@H](CO)N3CCCCN(S(C)(=O)=O)C[C@@H]23)cc1	-1.4	/	87.3	/	/	/	/
CCCNC(=O)N(C)C[C@@H]1Oc2cc(-c3ccncc3)ccc2S(=O)(=O)N([C@H](C)CO)C[C@@H]1C	3.3	1.2	38.1	/	/	/	/
C[C@@H]1CN([C@H](C)CO)C(=O)c2cc(/C=C/c3ccccc3)cnc2O[C@@H]1CN(C)Cc1ccccc1	0.5	0.0	84.1	/	/	/	/
